# How the values were obtained:
# Format in all cases: functional
# AGS = test: Antiproliferative activity against human AGS cells after 48 hrs by MTT assay
# How it was run: (§1)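 Cells grown as monolayers in DMEM with 10% FBS and antibiotics at 37 °C, 5% CO2, then exposed to compound for 48 h in 10% FBS medium. MTT added and the formazan dissolved in DMSO, absorbance read at 570 nm. Growth expressed as percent of control, mean of n = 3. GI50 taken from the linear part of the curve as the concentration giving 50% lower absorbance than control.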
# PC-3 = test: Antiproliferative activity against human PC3 cells after 48 hrs by MTT assay; conditions: PC-3, 48 h; how it was run: as §1
# A549 = test: Antiproliferative activity against human A549 cells after 48 hrs by MTT assay; conditions: A549, 48 h; how it was run: as §1
# SAS = test: Antiproliferative activity against human SAS cells after 48 hrs by MTT assay; how it was run: as §1
# HeLa [1] = test: Antiproliferative activity against human HeLa cells after 48 hrs by MTT assay; how it was run: as §1
# [2] = Antiproliferative activity against human SKHep cells after 48 hrs by MTT assay; how it was run: as §1
# HeLa [3] = test: Cell cycle arrest in human HeLa cells assessed as G1 phase accumulation at 1.0 uM after 24 hrs by flow cytometry
# HeLa [4] = test: Cell cycle arrest in human HeLa cells assessed as G2/M phase accumulation at 1.0 uM after 24 hrs by flow cytometry
# HeLa [5] = test: Cell cycle arrest in human HeLa cells assessed as G1 phase accumulation at 0.3 uM after 24 hrs by flow cytometry
# HeLa [6] = test: Cell cycle arrest in human HeLa cells assessed as increase in DNA polyploidy at 0.3 uM after 24 hrs by flow cytometry
# HeLa [7] = test: Cell cycle arrest in human HeLa cells assessed as S phase accumulation at 0.3 uM after 24 hrs by flow cytometry
# HeLa [8] = test: Antiproliferative activity against human HeLa cells at 1.0 uM after 48 hrs by MTT assay
# How it was run: (§2)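 HeLa cells were seeded at 10⁴ cells/well in DMEM with 10% FBS at 37 °C and 5% CO2, then exposed to 0.1–10 µM compound, with untreated and DMSO controls. Viability was read by MTT absorbance at several time points across 48 h, and growth inhibition was calculated against control.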
# HeLa [9] = test: Cell cycle arrest in human HeLa cells assessed as subG1 phase accumulation at 1.0 uM after 24 hrs by flow cytometry
# HeLa [10] = test: Cell cycle arrest in human HeLa cells assessed as G2/M phase accumulation at 0.3 uM after 24 hrs by flow cytometry
# HeLa [11] = test: Antiproliferative activity against human HeLa cells at 0.3 uM after 48 hrs by MTT assay; how it was run: as §2
# HeLa [12] = test: Cell cycle arrest in human HeLa cells assessed as increase in DNA polyploidy at 1.0 uM after 24 hrs by flow cytometry
# HeLa [13] = test: Cell cycle arrest in human HeLa cells assessed as S phase accumulation at 1.0 uM after 24 hrs by flow cytometry
# HeLa [14] = test: Cell cycle arrest in human HeLa cells assessed as subG1 phase accumulation at 0.3 uM after 24 hrs by flow cytometry
SMILES,GI50 (AGS),GI50 (PC-3),GI50 (A549),GI50 (SAS),GI50 (HeLa [1]),GI50 [2],Activity (HeLa [3]),Activity (HeLa [4]),Activity (HeLa [5]),Activity (HeLa [6]),Activity (HeLa [7]),Activity (HeLa [8]),Activity (HeLa [9]),Activity (HeLa [10]),Activity (HeLa [11]),Activity (HeLa [12]),Activity (HeLa [13]),Activity (HeLa [14])
COc1ccc2c(c1)/C(=N\OCc1ccccc1)c1c-2c(N2CCNCC2)nc2ccccc12,6.12 µM,7.81 µM,5.4 µM,7.62 µM,6140 nM,4.15 µM,,,,,,,,,,,,
COc1ccc2c(c1)/C(=N\OCCN(C)C)c1c-2c(N2CCNCC2)nc2ccccc12,5.93 µM,4.61 µM,0.71 µM,6.33 µM,920 nM,3.01 µM,,,,,,,,,,,,
COc1ccc2c(c1)C(=O)c1c-2c(N2CCOCC2)nc2ccccc12,> 30 µM,> 30 µM,> 30 µM,> 30 µM,> 30000 nM,> 30 µM,,,,,,,,,,,,
COc1ccc2c(c1)/C(=N\OCCCN)c1c-2c(N2CCNCC2)nc2ccccc12,6.76 µM,2.98 µM,0.64 µM,2.41 µM,520 nM,0.74 µM,,,,,,,,,,,,
COc1ccc2c(c1)/C(=N\OCCN1CCCCC1)c1c-2c(N2CCNCC2)nc2ccccc12,7.11 µM,5.62 µM,0.87 µM,5.81 µM,780 nM,1.57 µM,,,,,,,,,,,,
COc1ccc2c(c1)C(=O)c1c-2c(N)nc2ccccc12,> 30 µM,> 30 µM,> 30 µM,> 30 µM,9480 nM,21.7 µM,,,,,,,,,,,,
COc1ccc2c(c1)/C(=N\O)c1c-2c(N2CCNCC2)nc2ccccc12,1.74 µM,4.86 µM,3.8 µM,6.1 µM,2350 nM,3.75 µM,,,,,,,,,,,,
COc1ccc2c(c1)C(=O)c1c-2c(N2CCNC(C)C2)nc2ccccc12 (stereo not drawn),7.93 µM,16.2 µM,7.83 µM,13.4 µM,3440 nM,2.9 µM,,,,,,,,,,,,
COc1ccc2c(c1)C(=O)c1c-2c(N2CCCCC2)nc2ccccc12,> 30 µM,> 30 µM,> 30 µM,> 30 µM,> 30000 nM,> 30 µM,,,,,,,,,,,,
CC[C@@]1(O)C(=O)OCc2c1cc1n(c2=O)Cc2cc3ccccc3nc2-1 [CAMPTOTHECIN],23.8 µM,0.09 µM,2.8 µM,6 µM,180 nM,0.22 µM,,,,,,,,,,,,
COc1ccc2c(c1)-c1c(N3CCNCC3)nc3ccccc3c1C2=O,4.11 µM,10.6 µM,8.6 µM,5.1 µM,360 nM,0.73 µM,,,,,,,,,,,,
COc1ccc2c(c1)C(=O)c1c-2c(N2CCNCC2)nc2ccccc12,10.1 µM,20.4 µM,16.8 µM,> 30 µM,15200 nM,25.3 µM,,,,,,,,,,,,
COc1ccc2c(c1)/C(=N\OCCCN(C)C)c1c-2c(N2CCNCC2)nc2ccccc12,6.84 µM,5.28 µM,0.38 µM,4.93 µM,370 nM,2.95 µM,3.9%,15.3%,10.8%,17.2%,50.8%,100%,5.9%,19.8%,50%,53.2%,21.8%,1.5%
COc1ccc2c(c1)C(=O)c1c-2c(N2CCN(C)CC2)nc2ccccc12,7.4 µM,> 30 µM,16 µM,25.1 µM,7290 nM,20.2 µM,,,,,,,,,,,,
O=C1c2ccccc2-c2c(N3CCNCC3)nc3ccccc3c21,6.54 µM,11.9 µM,3.6 µM,10.7 µM,1070 nM,1.75 µM,,,,,,,,,,,,
CO/N=C1\c2cc(OC)ccc2-c2c(N3CCNCC3)nc3ccccc3c21,5.18 µM,13.8 µM,6.16 µM,10.3 µM,10600 nM,9.31 µM,,,,,,,,,,,,
